We go through three molecules from publication PMC4068216 (ACS Chemical Biology, 2014).

By IC50 is commonly meant the concentration at which inhibition is half-maximal. What is called Km is the concentration of substrate that gives half-maximal velocity.

The test system of series [1] is LAT1. The conditions noted are these: only tested on LAT1 and LAT2; cited from earlier work.
The subject of series [2] is HT-29 colorectal adenocarcinoma cell. The note with it: in vitro and in vivo; cited from earlier work.
Series [3] relates to LNCaP cells. In words: BrdU incorporation assay in LNCaP cells. It counts as cell-based, human. The note with it: BCH 10 mM, ESK242 and ESK246 50 μM, 22 h then BrdU 2 h. The method, boiled down:
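LNCaP cells (2 × 10^5 per 6-well) adhered overnight, were serum-starved, then exposed to test compound, DMSO vehicle or BCH for 22 h. BrdU (150 μg/mL) was added for a further 2 h. Cells were detached, fixed and stained with APC anti-BrdU (1:50) and 7-AAD, then analysed by flow cytometry. Three separate experiments; one-way ANOVA.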
A general note: Incorporation of labelled thymidine or its analogues reports DNA synthesis.

The target in series [4] is T1, LAT3 (Homo sapiens, UniProt O75387).
T1 sequence (O75387 1-559): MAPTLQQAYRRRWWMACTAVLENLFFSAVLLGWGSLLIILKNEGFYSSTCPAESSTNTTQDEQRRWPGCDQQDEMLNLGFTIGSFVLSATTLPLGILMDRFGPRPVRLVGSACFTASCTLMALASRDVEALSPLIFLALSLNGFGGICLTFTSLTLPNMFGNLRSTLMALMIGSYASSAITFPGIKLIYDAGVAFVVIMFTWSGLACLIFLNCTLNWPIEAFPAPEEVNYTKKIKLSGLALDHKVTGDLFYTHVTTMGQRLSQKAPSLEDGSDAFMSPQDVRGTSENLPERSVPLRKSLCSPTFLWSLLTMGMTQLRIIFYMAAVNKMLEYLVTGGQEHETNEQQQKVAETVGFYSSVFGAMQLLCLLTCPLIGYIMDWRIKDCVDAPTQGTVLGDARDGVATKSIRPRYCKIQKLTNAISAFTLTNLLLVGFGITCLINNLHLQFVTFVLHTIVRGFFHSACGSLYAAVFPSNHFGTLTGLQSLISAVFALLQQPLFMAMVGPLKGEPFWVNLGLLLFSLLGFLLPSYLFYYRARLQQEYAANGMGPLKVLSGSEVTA
Kind of series: [3H]-L-leucine uptake assay in LNCaP cells. Type of series: cell-based. The method, boiled down: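 Dose–response: LNCaP cells (3 × 10^4/well) took up 0.3 μCi [3H]-L-leucine (200 nM) in leucine-free RPMI with 10% dialysed FBS for 15 min at 37 °C. Screen: 10^4 cells/well in HBSS with 10% dialysed FBS and 50 mM L-glutamine, added onto preloaded fractions, n = 1 per fraction. Controls were 0.5% DMSO and 10 mM BCH. Cells were filter-harvested for scintillation counting.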

Substrate in series [5]: CC(C)C[C@H](N)C(=O)O
In words: [3H]-L-leucine uptake in Xenopus laevis oocytes expressing LAT3. The note with it: other: no inhibitor, pH 7.5. It counts as cell-based, human.

As for `Nc1cc(COc2c(Cl)cc(C[C@H](N)C(=O)O)cc2Cl)c2oc(-c3ccccc3)nc2c1` [JPH203/KYT-0353], in series [1], the “selectivity, LAT1 versus LAT2” value is listed as “selectivity for LAT1-mediated transport”. In addition, the HT-29 cell growth entry in series [2] is “suppression of HT-29 colorectal adenocarcinoma cell growth in vitro and in vivo”.

For `NC1(C(=O)O)CC2CCC1C2` (stereo not shown) [BCH, 2-aminobicyclo[2.2.1]heptane-2-carboxylic acid], in series [3], the BrdU incorporation worked out at 14.7% and the “BrdU incorporation relative to control” value was 51.6 % of control. The molecule also yielded an IC50 in series [4] of 4.06 ± 0.0011 mM. Moreover, the leucine uptake in series [4] (high-throughput screen, positive control 10 mM, LNCaP cells) is listed as 30–40 % of control.

B1: LAT3 (Homo sapiens) (protein)
chain: T1 sequence (O75387 1-559)
On to B1, for which the Km in series [5] was 6.3 ± 0.5 mM.
